Columns and labels:
[1] = Compound was evaluated for oral bioavailability in human; assay type: ADME, organism-based; conditions: in vivo, read-out: Activity
[2] = Half life period was evaluated in dog; 4-4.8; assay type: ADME, organism-based, Canis lupus familiaris; conditions: in vivo
[3] = (§1) Compound was evaluated for area under the curve expressed as (h*ug/ml); assay type: ADME; conditions: human
In short: (§2)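 Rats given 50 mg/kg orally. Plasma was separated at once by centrifugation and stored at -80 °C. Proteins were precipitated with acetonitrile and drug measured by HPLC to give Cmax, AUC and t1/2.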

[4] = Compound was evaluated for oral bioavailability in dog; 90-100; assay type: ADME, organism-based, Canis lupus familiaris; conditions: in vivo, read-out: Activity
[5] = Half life period was evaluated in rat; 5.9-7.5; assay type: ADME, organism-based; conditions: in vivo; in short: as §2
[6] = target: T1, Endothelin receptor type B (Homo sapiens, UniProt P24530); assay: Inhibitory concentration towards endothelin B receptor in human; assay type: functional
T1 sequence (P24530 whole entry): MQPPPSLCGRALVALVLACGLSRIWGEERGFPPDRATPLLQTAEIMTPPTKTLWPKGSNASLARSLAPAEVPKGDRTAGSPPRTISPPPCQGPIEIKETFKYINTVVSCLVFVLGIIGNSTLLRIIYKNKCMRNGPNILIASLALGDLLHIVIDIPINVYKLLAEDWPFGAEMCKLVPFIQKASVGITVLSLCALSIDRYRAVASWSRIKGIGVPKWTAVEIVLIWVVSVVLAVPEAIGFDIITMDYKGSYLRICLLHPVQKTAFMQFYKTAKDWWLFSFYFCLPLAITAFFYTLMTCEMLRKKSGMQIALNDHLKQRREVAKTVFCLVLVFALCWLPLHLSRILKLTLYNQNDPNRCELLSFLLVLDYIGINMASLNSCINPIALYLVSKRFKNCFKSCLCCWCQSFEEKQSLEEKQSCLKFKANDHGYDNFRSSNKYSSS

Endothelin-1 receptor [7] = target: T2, Endothelin-1 receptor (Rattus norvegicus, UniProt P26684); assay: Binding affinity towards Endothelin A receptor
T2 sequence (P26684 whole entry): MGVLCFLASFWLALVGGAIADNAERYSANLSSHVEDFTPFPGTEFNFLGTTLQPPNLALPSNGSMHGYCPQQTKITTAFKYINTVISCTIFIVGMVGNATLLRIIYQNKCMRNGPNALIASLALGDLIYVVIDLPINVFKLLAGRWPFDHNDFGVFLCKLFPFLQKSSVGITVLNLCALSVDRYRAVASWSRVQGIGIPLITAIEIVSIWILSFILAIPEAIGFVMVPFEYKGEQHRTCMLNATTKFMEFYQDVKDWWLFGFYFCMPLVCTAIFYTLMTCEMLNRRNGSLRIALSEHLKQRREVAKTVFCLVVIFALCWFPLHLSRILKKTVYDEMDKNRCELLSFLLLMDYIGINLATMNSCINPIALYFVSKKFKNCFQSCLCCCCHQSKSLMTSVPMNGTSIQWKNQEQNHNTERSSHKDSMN

[8] = target: Endothelin receptor (Rattus norvegicus) (UniProt P26684+P21451); assay: Selectivity for endothelin A receptor over endothelin receptor B; assay type: protein assay
Rattus norvegicus [9] = assay: Compound was evaluated for oral dose to effect 50% inhibition of mean pulmonary arterial pressure; assay type: functional, Artery
In short: (§3)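 Acute hypoxia-induced pulmonary hypertension model in rats. Compound given orally; the oral dose giving 50% inhibition of the increase in mean pulmonary arterial pressure is reported.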

[10] = Half life period was evaluated in human; assay type: ADME
[11] = target: Endothelin-1 receptor (Homo sapiens) (UniProt P25101); assay: Selectivity towards endothelin A receptor in human.
[12] = Compound was evaluated for oral bioavailability in rats; conditions: rat, in vivo
[13] = Half life period was determined; 6-7; assay type: ADME; conditions: human
[14] = Cmax in rat plasma after oral dose (50 mg/Kg); assay type: ADME, organism-based; design: dose 50 mg/Kg, route oral; in short: as §2
[15] = Half life period was determined; assay type: ADME, organism-based; conditions: rat, in vivo; in short: as §2
[16] = as §1; assay type: ADME, organism-based; design: concentration or dose not given beside the values; conditions: rat, in vivo; in short: as §2
Endothelin-1 receptor [17] = target: T3, Endothelin-1 receptor (Homo sapiens, UniProt P25101); assay: Displacement of [125I]ET-1 from Endothelin A receptor
T3 sequence (P25101 whole entry): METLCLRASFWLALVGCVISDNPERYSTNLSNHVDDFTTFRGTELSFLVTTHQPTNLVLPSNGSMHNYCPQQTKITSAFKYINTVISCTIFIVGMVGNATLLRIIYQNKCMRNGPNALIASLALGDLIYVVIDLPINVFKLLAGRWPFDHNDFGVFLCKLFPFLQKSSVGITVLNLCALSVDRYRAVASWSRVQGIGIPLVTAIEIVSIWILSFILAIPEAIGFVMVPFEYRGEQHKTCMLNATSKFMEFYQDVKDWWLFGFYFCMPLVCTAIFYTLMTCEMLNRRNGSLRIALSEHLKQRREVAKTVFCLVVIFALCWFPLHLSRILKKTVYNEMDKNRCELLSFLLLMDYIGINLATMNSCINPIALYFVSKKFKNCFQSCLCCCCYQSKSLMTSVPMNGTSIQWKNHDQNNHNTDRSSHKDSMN

Rattus norvegicus [18] = assay: Compound was evaluated for oral dose to effect 50% inhibition of mean pulmonary arterial pressure (MPAP); assay type: functional, Artery; in short: as §3
[19] = Half life period was evaluated in rat; conditions: in vivo

Chain of Endothelin receptor (Rattus norvegicus) (P21451 whole entry, looked up, one chain of several): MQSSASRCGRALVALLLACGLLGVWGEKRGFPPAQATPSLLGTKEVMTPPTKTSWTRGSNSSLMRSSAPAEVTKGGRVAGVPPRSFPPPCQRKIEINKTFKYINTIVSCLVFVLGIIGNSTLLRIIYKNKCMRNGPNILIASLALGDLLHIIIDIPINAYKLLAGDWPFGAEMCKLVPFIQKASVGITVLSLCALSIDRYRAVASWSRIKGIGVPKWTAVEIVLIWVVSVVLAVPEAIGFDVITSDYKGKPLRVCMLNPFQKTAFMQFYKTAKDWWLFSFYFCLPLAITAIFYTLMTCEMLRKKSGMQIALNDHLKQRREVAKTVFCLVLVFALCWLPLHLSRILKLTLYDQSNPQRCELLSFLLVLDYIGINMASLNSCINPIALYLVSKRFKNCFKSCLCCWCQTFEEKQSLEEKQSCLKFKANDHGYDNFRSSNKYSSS

Row | SMILES | bioavailability [1] [%] | half-life [2] [h] | AUC [3] [µg·h/mL] | bioavailability [4] [%] | half-life [5] [h] | IC50 [6] [nM] | Ki (Endothelin-1 receptor [7]) [nM] | Selectivity [8] | Activity (Rattus norvegicus [9]) [mg/kg] | half-life [10] [h] | Selectivity [11] | bioavailability [12] [%] | half-life [13] [h] | Cmax [14] [µg/mL] | half-life [15] [h] | AUC [16] [µg·h/mL] | IC50 (Endothelin-1 receptor [17]) [nM] | Activity (Rattus norvegicus [18]) [mg/kg] | half-life [19] [min]
1 | Cc1cc2c(cc1CC(=O)c1sccc1S(=O)(=O)Nc1onc(C)c1Cl)OCO2 [SITAXENTAN] | ~80 | 4.8 | 33 | 100 | 7.5 | 9800 | 0.43 | 7000 | 2.5 | 6.46 | 6500 | – | – | – | – | – | – | – | –
2 | CC(=O)c1cc(C)cc(C)c1NC(=O)c1sccc1S(=O)(=O)Nc1onc(C)c1C | > 80 | – | – | – | – | – | – | – | – | – | 441000 | ~100 | 7 | 180 | 5.3 | 1310 | 0.08 | < 1 | –
3 | COc1ccccc1Oc1c(NS(=O)(=O)c2ccc(C(C)C)cn2)nc(-c2ccnc(-c3nnn[nH]3)c2)nc1OCCO [TEZOSENTAN] | – | – | – | – | – | – | – | 56 | – | – | – | – | – | – | – | – | 23 | – | 7.8

From ChEMBL document CHEMBL1148449, “Discovery, modeling, and human pharmacokinetics of N-(2-acetyl-4,6-dimethylphenyl)-3-(3,4-dimethylisoxazol-5-ylsulfamoyl)thiophene-2-carboxamide (TBC3711), a second generation, ETA selective, and orally bioavailable endothelin antagonist” (J Med Chem, 2004)
